According to ChEMBL document CHEMBL1154295, “Potent and selective steroidal inhibitors of 17beta-hydroxysteroid dehydrogenase type 7, an enzyme that catalyzes the reduction of the key hormones estrone and dihydrotestosterone” (J Med Chem, 2009):
Activity calls are given as the source filed them. The rule behind the calls is not given here.

Assays:
[1] = target: T1, 3-keto-steroid reductase/17-beta-hydroxysteroid dehydrogenase 7 (Homo sapiens) (UniProt P56937); experiment: Inhibition of human 17beta-HSD7 expressed in HEK293 cells assessed as inhibition of reduction of [14C]dihydrotestosterone into [14C]5alpha-androstane-3beta,17beta-diol at 3 uM after 18 hrs; assay type: cell-based
T1 sequence (whole entry): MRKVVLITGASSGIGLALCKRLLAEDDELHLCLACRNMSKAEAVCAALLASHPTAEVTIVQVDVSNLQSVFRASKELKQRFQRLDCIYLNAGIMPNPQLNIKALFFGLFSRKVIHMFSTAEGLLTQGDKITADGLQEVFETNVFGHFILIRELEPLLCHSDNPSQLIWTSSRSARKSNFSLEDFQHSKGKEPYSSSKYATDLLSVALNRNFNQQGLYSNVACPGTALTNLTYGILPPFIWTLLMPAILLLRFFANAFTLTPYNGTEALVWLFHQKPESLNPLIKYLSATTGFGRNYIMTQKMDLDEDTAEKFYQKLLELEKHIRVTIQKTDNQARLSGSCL
In short: (§1)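 Intact HEK-293 cells stably overexpressing h17β-HSD7 (pCMV-neo, G-418 selected) were plated at 500 000 cells/well in MEM with 10% fetal calf serum at 37 °C. Fresh medium received 15 000 cpm (~150 nM) [4-14C]-DHT plus ethanolic inhibitor, and cells were incubated 18 h. Steroids were extracted twice with diethyl ether. Assays were done in duplicate.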

[2] = target: T1, 3-keto-steroid reductase/17-beta-hydroxysteroid dehydrogenase 7 (Homo sapiens); conditions: HEK293, at 0.3 µM
[3] = target: T2, 3-oxo-5-alpha-steroid 4-dehydrogenase 1 (Homo sapiens) (UniProt P18405); experiment: Inhibition of human 5alpha reductase 1 expressed in HEK293 cells assessed as inhibition of conversion of [14C]4-androstene-3,17-dione to [14C]5R-androstane-3,17-dione at 0.3 uM after 1 hr; assay type: cell-based
T2 sequence (whole entry): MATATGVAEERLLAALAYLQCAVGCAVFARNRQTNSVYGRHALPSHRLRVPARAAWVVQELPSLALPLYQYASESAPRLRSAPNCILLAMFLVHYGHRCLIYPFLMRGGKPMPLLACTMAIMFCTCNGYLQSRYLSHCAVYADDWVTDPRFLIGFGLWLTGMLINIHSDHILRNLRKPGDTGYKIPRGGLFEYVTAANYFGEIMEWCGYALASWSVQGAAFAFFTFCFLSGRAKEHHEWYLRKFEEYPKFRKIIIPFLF
In short: (§2)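 Intact HEK-293 cells transfected with pCMV-neo-h5α-reductase type 1 or type 2 were plated at 500 000 cells/well at 37 °C. They were incubated with 15 000 cpm [14C]-Δ4-dione and inhibitor (final 0.3 or 3 μM), in duplicate, for 1 h (type 1) or 3 h (type 2). Steroids were extracted and separated by TLC (toluene/EtOAc 4:1). Radioactivity gave % transformation and % inhibition.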

[4] = system: HEK293; experiment: Inhibition of human 17beta-HSD5 expressed in HEK293 cells assessed as inhibition of conversion of [14C]4-androstene-3,17-dione to [14C]testosterone at 0.3 uM after 20 hrs; assay type: cell-based
In short: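 Intact HEK-293 cells stably transfected with pCMV-neo-h17β-HSD5 were plated at 500 000 cells/well. They were incubated with 15 000 cpm [4-14C]-Δ4-dione and inhibitor in ethanol (0.3 or 3 μM) for 20 h at 37 °C, 5% CO2, in triplicate. Steroids were then extracted, separated and quantified.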

[5] = target: T3, 17-beta-hydroxysteroid dehydrogenase type 1 (Homo sapiens) (UniProt P14061); experiment: Inhibition of human 17beta-HSD1 expressed in HEK293 cells assessed as inhibition of reduction of [14C]estrone into [14C]estradiol at 0.1 uM; assay type: cell-based
T3 sequence (whole entry): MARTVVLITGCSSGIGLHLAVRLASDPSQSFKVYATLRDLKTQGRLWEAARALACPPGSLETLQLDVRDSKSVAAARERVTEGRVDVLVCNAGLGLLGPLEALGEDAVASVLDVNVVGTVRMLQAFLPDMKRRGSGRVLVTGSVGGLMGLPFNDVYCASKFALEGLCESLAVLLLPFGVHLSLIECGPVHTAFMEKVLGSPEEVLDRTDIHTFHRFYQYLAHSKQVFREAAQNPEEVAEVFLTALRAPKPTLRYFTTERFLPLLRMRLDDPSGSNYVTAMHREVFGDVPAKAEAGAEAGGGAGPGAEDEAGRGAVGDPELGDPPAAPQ
In short: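 Enzyme source: sonicated HEK-293 cells transfected with the h17β-HSD1 gene. Inhibitor was dissolved in ethanol and tested at final concentrations of 0.1 and 1 μM. The [14C]-E1 to [14C]-E2 assay was run as in an earlier report.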

[6] = target: T4, 3-keto-steroid reductase/17-beta-hydroxysteroid dehydrogenase 7 (Homo sapiens, UniProt P56937); experiment: Inhibition of human 17beta-HSD7 expressed in HEK293 cells assessed as inhibition of reduction of [14C]estrone into [14C]estradiol after 7 hrs; assay type: cell-based
T4 sequence (P56937 whole entry): T1 sequence (whole entry)
In short: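 Intact HEK-293 cells stably overexpressing h17β-HSD7 were plated at 500 000 cells/well in MEM/10% FCS at 37 °C. Fresh medium received 15 000 cpm (~150 nM, below Km) [4-14C]-estrone plus ethanolic inhibitor for 7 h. Steroids were extracted with diethyl ether. Screening used two inhibitor concentrations in duplicate or triplicate and is reported as % inhibition of E1→E2.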

[7] = target: T1, 3-keto-steroid reductase/17-beta-hydroxysteroid dehydrogenase 7 (Homo sapiens); experiment: Inhibition of human 17beta-HSD7 expressed in HEK293 cells assessed as inhibition of reduction of [14C]dihydrotestosterone into [14C]5alpha-androstane-3beta,17beta-diol at 0.3 uM after 18 hrs; assay type: cell-based; in short: as §1
[8] = target: T5, 3-oxo-5-alpha-steroid 4-dehydrogenase 2 (Homo sapiens) (UniProt P31213); experiment: Inhibition of human 5alpha reductase 2 expressed in HEK293 cells assessed as inhibition of conversion of [14C]4-androstene-3,17-dione to [14C]5R-androstane-3,17-dione at 0.3 uM after 3 hrs; assay type: cell-based; in short: as §2
T5 sequence (whole entry): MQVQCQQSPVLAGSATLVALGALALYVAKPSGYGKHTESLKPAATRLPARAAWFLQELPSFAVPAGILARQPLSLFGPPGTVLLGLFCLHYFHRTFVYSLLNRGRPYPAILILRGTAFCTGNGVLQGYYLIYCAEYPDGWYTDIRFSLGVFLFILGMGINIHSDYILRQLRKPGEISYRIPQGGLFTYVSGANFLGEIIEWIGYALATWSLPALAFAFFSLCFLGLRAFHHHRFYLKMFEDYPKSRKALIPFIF

[9] = target: T1, 3-keto-steroid reductase/17-beta-hydroxysteroid dehydrogenase 7 (Homo sapiens); conditions: HEK293, at 3 µM

| Compound | inhibition [1] [%] | inhibition [2] [%] | other results |
| --- | --- | --- | --- |
| CCCCCCCN(C=O)[C@H]1CC[C@H]2[C@@H]3CC[C@H]4N(C)C(=O)CC[C@]4(C)[C@H]3CC[C@]12C | 69 | 94 | – |
| CN1C(=O)CC[C@]2(C)[C@H]3CC[C@@]4(C)[C@@H](CC[C@@]45CCC(C)(C)C(=O)O5)[C@@H]3CC[C@@H]12 | 69 | – | inhibition [3]: Active; inhibition [4]: 90%; inhibition [5]: inactive; IC50 [6]: 116 nM |
| CCCCCCCN(C(=O)c1ccc(F)cc1)[C@H]1CC[C@H]2[C@@H]3CC[C@H]4N(C)C(=O)CC[C@]4(C)[C@H]3CC[C@]12C | 69 | 84 | – |
| CCCCCCCN(C)C1CC[C@H]2[C@@H]3CC[C@H]4NC(=O)CC[C@]4(C)[C@H]3CC[C@]12C (stereo partly drawn) | 69 | – | – |
| CCCCCCCCCCN(C=O)C1CC[C@H]2[C@@H]3CC[C@H]4N(C)C(=O)CC[C@]4(C)[C@H]3CC[C@]12C (stereo partly drawn) | 69 | – | inhibition [7]: 49%; IC50 [6]: 195 nM |
| CCCCCCCN(C(=O)c1c(F)cccc1F)[C@H]1CC[C@H]2[C@@H]3CC[C@H]4N(C)C(=O)CC[C@]4(C)[C@H]3CC[C@]12C | 69 | 84 | – |
| CCCCCCCN(CCCC)[C@H]1CC[C@H]2[C@@H]3CC[C@H]4N(C)C(=O)CC[C@]4(C)[C@H]3CC[C@]12C | 69 | 76 | inhibition [8]: inactive |
| CC1(C)CC[C@@]2(CC[C@H]3[C@@H]4CC[C@H]5NC(=O)CC[C@]5(C)[C@H]4CC[C@@]32C)OC1=O | 69 | – | inhibition [3]: inactive; inhibition [4]: 90%; inhibition [8]: inactive; inhibition [5]: inactive |
| CCCCCCCN(C)[C@H]1CC[C@H]2[C@@H]3CC[C@H]4N(C)C(=O)CC[C@]4(C)[C@H]3CC[C@]12C | 69 | – | inhibition [8]: inactive; IC50 [6]: 189 nM |
| CN1C(=O)CC[C@]2(C)[C@H]3CC[C@]4(C)[C@@H](N(C(=O)c5ccccc5)c5ccccc5)CC[C@H]4[C@@H]3CC[C@@H]12 | – | 31.9 | inhibition [9]: 64.1% |
| CCCCCCCCCCN(C=O)C1CC[C@H]2[C@@H]3CC[C@H]4NC(=O)CC[C@]4(C)[C@H]3CC[C@]12C (stereo partly drawn) | 69 | – | – |
| CC/C(=C(\c1ccccc1)c1ccc(OCCN(C)C)cc1)c1ccccc1 | – | 8.9 | inhibition [9]: 3.2% |
| CC1(C)CC[C@@]2(CC[C@H]3[C@@H]4CCc5cc(C#N)ccc5[C@H]4CC[C@@]32C)OC1=O | – | 23.8 | inhibition [9]: 34.6% |
